Laboratory results as given in ChEMBL document CHEMBL1123522, “Angiotensin converting enzyme inhibitors as antihypertensive agents: 1-[(2-mercaptocycloalkyl)carbonyl]-L-prolines” (J Med Chem, 1986).
pIC50: −log10 of the molar value.

Legend:
[1] = biological target: T1, Angiotensin-converting enzyme (Rattus norvegicus, UniProt P47820); test: Inhibitory activity against Angiotensin I converting enzyme
T1 sequence (P47820 whole entry): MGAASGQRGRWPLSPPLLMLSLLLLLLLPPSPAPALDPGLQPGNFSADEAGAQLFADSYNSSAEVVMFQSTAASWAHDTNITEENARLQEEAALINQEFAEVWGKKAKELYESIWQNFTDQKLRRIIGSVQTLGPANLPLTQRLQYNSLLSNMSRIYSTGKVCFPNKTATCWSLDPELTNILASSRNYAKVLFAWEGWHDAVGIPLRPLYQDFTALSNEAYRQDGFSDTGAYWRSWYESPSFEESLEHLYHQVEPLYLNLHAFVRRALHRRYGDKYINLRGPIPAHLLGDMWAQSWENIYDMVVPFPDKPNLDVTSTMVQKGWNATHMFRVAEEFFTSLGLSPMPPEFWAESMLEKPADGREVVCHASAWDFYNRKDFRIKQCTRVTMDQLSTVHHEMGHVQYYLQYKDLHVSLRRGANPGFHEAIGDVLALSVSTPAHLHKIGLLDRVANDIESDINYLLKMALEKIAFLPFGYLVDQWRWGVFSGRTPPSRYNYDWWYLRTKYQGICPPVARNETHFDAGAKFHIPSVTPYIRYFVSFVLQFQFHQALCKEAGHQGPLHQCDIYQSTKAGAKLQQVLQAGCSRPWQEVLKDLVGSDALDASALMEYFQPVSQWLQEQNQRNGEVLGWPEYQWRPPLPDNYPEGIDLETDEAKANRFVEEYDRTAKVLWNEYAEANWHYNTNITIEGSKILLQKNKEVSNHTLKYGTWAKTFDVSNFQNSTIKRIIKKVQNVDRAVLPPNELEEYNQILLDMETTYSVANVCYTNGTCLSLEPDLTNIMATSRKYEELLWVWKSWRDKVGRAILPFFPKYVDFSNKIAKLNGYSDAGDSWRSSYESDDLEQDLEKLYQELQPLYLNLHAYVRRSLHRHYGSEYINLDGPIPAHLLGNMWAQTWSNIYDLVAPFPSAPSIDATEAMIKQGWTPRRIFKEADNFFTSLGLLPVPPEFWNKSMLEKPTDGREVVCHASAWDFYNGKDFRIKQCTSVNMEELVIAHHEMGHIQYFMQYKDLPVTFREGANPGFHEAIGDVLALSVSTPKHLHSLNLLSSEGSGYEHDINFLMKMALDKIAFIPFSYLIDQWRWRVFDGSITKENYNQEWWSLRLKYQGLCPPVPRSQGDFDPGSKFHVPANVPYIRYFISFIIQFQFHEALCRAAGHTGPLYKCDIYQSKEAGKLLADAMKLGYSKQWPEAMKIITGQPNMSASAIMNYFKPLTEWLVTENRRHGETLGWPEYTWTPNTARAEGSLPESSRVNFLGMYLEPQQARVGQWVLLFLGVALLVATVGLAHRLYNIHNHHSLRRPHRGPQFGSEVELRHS

[2] = biological target: T2, Angiotensin-converting enzyme (Rattus norvegicus) (UniProt P47820); test: Compound was evaluated for ACE inhibitory activity in conscious normotensive rats at a dose 1 mg/kg given intravenously by determining percent reduction in Angiotensin I converting enzyme response; assay type: organism-based; set-up: dose 1 mg/kg
T2 sequence (whole entry): T1 sequence (P47820 whole entry)

[3] = biological target: T2, Angiotensin-converting enzyme (Rattus norvegicus); test: Compound was evaluated for ACE inhibitory activity in conscious normotensive rats at a dose 10 mg/kg given intravenously by determining percent reduction in Angiotensin I converting enzyme response; assay type: organism-based; set-up: dose 10 mg/kg
Canis familiaris [4] = test: Compound was evaluated for antihypertensive activity in conscious renal hypertensive dogs at a 30 mg/kg dose given orally; assay type: functional, Canis lupus familiaris; conditions: route oral
Procedure, shortened: (§1)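 Conscious mongrel dogs made hypertensive by bilateral renal artery constriction (Goldblatt). Drug given by gavage in gelatine capsules; systolic pressure fall vs 0 time, observed up to 7 h; Dunnett's t test.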

[5] = biological target: T2, Angiotensin-converting enzyme (Rattus norvegicus); test: Compound was evaluated for ACE inhibitory activity in conscious normotensive rats at a dose 10 mg/kg given intravenously by determining percent reduction in Angiotensin I converting enzyme; assay type: organism-based; set-up: dose 10 mg/kg
Canis familiaris [6] = test: Compound was evaluated for antihypertensive activity in conscious renal hypertensive dogs at a 10 mg/kg dose given orally; assay type: functional, Canis lupus familiaris; conditions: route oral; procedure, shortened: as §1

pIC50 [1] | Compound | other results
3.60 | CC1(C)CC[C@H](C(=O)N2CCC[C@H]2C(=O)O)[C@H]1SC(=O)c1ccccc1 | 
4.71 | O=C(O)[C@@H]1CCCN1C(=O)[C@@H]1CCC[C@@H]1S | Reduction [2]: -22%; Change in ACE response [3]: -41%; SBP decrease (Canis familiaris [4]): <10%
3.60 | CC(C)(C)OC(=O)[C@@H]1CCCN1C(=O)[C@@H]1CC[C@H]1SC(=O)c1ccccc1 | 
5.26 | O=C(S[C@@H]1CC[C@H]1C(=O)N1CCC[C@H]1C(=O)O)c1ccccc1 | Reduction [5]: -60%; SBP decrease (Canis familiaris [6]): -15%; Reduction [2]: -45%; SBP decrease (Canis familiaris [4]): -17%
3.60 | CC(C)(C)OC(=O)[C@@H]1CCCN1C(=O)[C@@H]1CCC[C@@H]1SC(=O)c1ccccc1 | 
6.24 | O=C(S[C@@H]1CCC[C@H]1C(=O)N1CCC[C@H]1C(=O)O)c1ccccc1 | SBP decrease (Canis familiaris [6]): -15%; Change in ACE response [3]: -80%; SBP decrease (Canis familiaris [4]): -18%
3.60 | CC(C)(C)OC(=O)[C@@H]1CCCN1C(=O)[C@H]1CCC[C@@H]1SC(=O)c1ccccc1 | 
5.95 | O=C(O)[C@@H]1CCCN1C(=O)[C@@H]1CCC[C@H]1S | SBP decrease (Canis familiaris [6]): -18%; Reduction [2]: -42%; Change in ACE response [3]: -75%; SBP decrease (Canis familiaris [4]): -21%
3.60 | O=C(S[C@H]1CC[C@@H]1C(=O)N1CCC[C@H]1C(=O)O)c1ccccc1 | SBP decrease (Canis familiaris [6]): <10%; Reduction [2]: -18%; Change in ACE response [3]: -30%; SBP decrease (Canis familiaris [4]): -19%
3.60 | O=C(S[C@@H]1CCC[C@@H]1C(=O)N1CCC[C@H]1C(=O)O)c1ccccc1 | 
3.60 | CC(C)(C)OC(=O)[C@@H]1CCCN1C(=O)[C@@H]1CCC(C)(C)[C@@H]1SC(=O)c1ccccc1 | 
3.60 | CC(C)(C)OC(=O)[C@@H]1CCCN1C(=O)[C@H]1CCC(C)(C)[C@@H]1SC(=O)c1ccccc1 | 
3.60 | CC1(C)CC[C@H](C(=O)N2CCC[C@H]2C(=O)O)[C@H]1S | 
4.90 | O=C(O)[C@@H]1CCCN1C(=O)[C@H]1CC[C@@H]1S | 
3.67 | CC1(C)CC[C@@H](C(=O)N2CCC[C@H]2C(=O)O)[C@@H]1S | 
4.47 | O=C(O)[C@@H]1CCCN1C(=O)[C@H]1CCC[C@@H]1S | 
3.84 | O=C(S[C@H]1CCC[C@H]1C(=O)N1CCC[C@H]1C(=O)O)c1ccccc1 | 
 | C[C@H](CS)C(=O)N1CCC[C@H]1C(=O)O [CAPTOPRIL] | SBP decrease (Canis familiaris [6]): -15%; SBP decrease (Canis familiaris [4]): -19%
5.79 | O=C(O)[C@@H]1CCCN1C(=O)C1CCCC1S (some centres not stated) | 
3.84 | O=C(S[C@H]1CCC[C@@H]1C(=O)N1CCC[C@H]1C(=O)O)c1ccccc1 | 
3.60 | CC(C)(C)OC(=O)[C@@H]1CCCN1C(=O)[C@H]1CC[C@@H]1SC(=O)c1ccccc1 | 
3.60 | CC(C)(C)OC(=O)[C@@H]1CCCN1C(=O)[C@@H]1CCC[C@H]1SC(=O)c1ccccc1 | 
3.91 | CC(C)(C)OC(=O)[C@@H]1CCCN1C(=O)[C@H]1CCC[C@H]1SC(=O)c1ccccc1 | 
5.90 | O=C(O)[C@@H]1CCCN1C(=O)[C@@H]1CC[C@H]1S | SBP decrease (Canis familiaris [4]): <10%
3.60 | CC1(C)CC[C@@H](C(=O)N2CCC[C@H]2C(=O)O)[C@H]1SC(=O)c1ccccc1 | 
3.69 | O=C(O)[C@@H]1CCCN1C(=O)[C@H]1CCC[C@H]1S | 
4.95 | O=C(O)[C@@H]1CCCN1C(=O)C1CCCCC1S (some centres not stated) | 
